Experimental data published in ChEMBL document CHEMBL1154674, “Synthesis and evaluation of three 18F-labeled aminophenylbenzothiazoles as amyloid imaging agents” (J Med Chem, 2009).

Key:
Format in all cases: ADME, organism-based, Macaca mulatta
[1] = Drug level in normal rhesus monkey frontal cortex assessed as standard uptake value at 96.3 MBq, iv after 65 mins by microPET; settings: in vivo
[2] = Drug level in normal rhesus monkey frontal cortex assessed as standard uptake value at 96.3 MBq, iv after 1.5 mins by microPET; settings: in vivo, 0.025 h
[3] = Drug level in normal rhesus monkey frontal cortex assessed as standard uptake value at 96.3 MBq, iv after 2.5 mins by microPET; settings: in vivo
[4] = Drug level in normal rhesus monkey cerebellum assessed as standard uptake value at 96.3 MBq, iv after 10 mins by microPET; settings: in vivo
Summary of the method: (§1)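 One normal rhesus monkey, each tracer given iv via the vena saphena (81.2, 96.3 or 109.4 MBq), with 1 day between tracer injections. Dynamic brain μPET over 180 min used frames of 5 × 60 s, 5 × 120 s, 9 × 300 s and 12 × 600 s. Images were reconstructed by filtered back projection with a RAMP filter. Regional time-activity curves were expressed as SUV.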

[5] = Drug level in normal rhesus monkey parietal cortex assessed as standard uptake value at 96.3 MBq, iv after 6 mins by microPET; settings: in vivo, 0.1 h
[6] = Drug level in normal rhesus monkey parietal cortex assessed as standard uptake value at 96.3 MBq, iv after 155 mins by microPET; settings: in vivo
[7] = Drug level in normal rhesus monkey pons assessed as standard uptake value at 96.3 MBq, iv after 4.5 mins by microPET; settings: in vivo, 0.075 h
[8] = Drug level in normal rhesus monkey thalamus assessed as standard uptake value at 96.3 MBq, iv after 22.5 mins by microPET; settings: in vivo, 0.375 h
[9] = Drug level in normal rhesus monkey thalamus assessed as standard uptake value at 96.3 MBq, iv after 165 mins by microPET; settings: in vivo, 2.75 h
[10] = Drug level in normal rhesus monkey cerebellum assessed as standard uptake value at 81.2 MBq, iv after 37.5 mins by microPET; settings: in vivo, 0.625 h; summary of the method: as §1
[11] = Drug level in normal rhesus monkey white matter assessed as standard uptake value at 81.2 MBq, iv after 145 mins by microPET; settings: in vivo
[12] = Drug level in normal rhesus monkey frontal cortex assessed as standard uptake value at 81.2 MBq, iv after 52.5 mins by microPET; settings: in vivo, 0.875 h
[13] = Drug level in normal rhesus monkey cerebellum assessed as standard uptake value at 81.2 MBq, iv after 4.5 mins by microPET; settings: in vivo, 0.075 h; summary of the method: as §1
[14] = Drug level in normal rhesus monkey pons assessed as standard uptake value at 81.2 MBq, iv after 3.5 mins by microPET; settings: in vivo
[15] = Drug level in normal rhesus monkey cerebellum assessed as standard uptake value at 81.2 MBq, iv after 27.5 mins by microPET; settings: in vivo; summary of the method: as §1
[16] = Drug level in normal rhesus monkey white matter assessed as standard uptake value at 152.9 MBq, iv after 85 mins by microPET; settings: in vivo
[17] = Drug level in normal rhesus monkey cerebellum assessed as standard uptake value at 152.9 MBq, iv after 0.5 mins by microPET; settings: in vivo
Summary of the method: (§2)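 One normal rhesus monkey received each tracer via the vena saphena, with 1 day between injections. Dynamic μPET ran 180 min for 18F tracers (5×60 s, 5×120 s, 9×300 s, 12×600 s) and 90 min for the 11C tracer (5×60 s, 5×120 s, 9×300 s, 3×600 s). Filtered back-projection reconstruction (RAMP filter) was used. Time-activity curves were drawn to give regional SUV.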

[18] = Drug level in normal rhesus monkey frontal cortex assessed as standard uptake value at 152.9 MBq, iv after 57.5 mins by microPET; settings: in vivo
Summary of the method: (§3)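 Single normal rhesus monkey; tracer given iv via the vena saphena, 1 day apart from the other tracer injections. Dynamic μPET ran 90 min (5×60 s, 5×120 s, 9×300 s, 3×600 s). Images were reconstructed by filtered back projection with a RAMP filter. Regional time-activity curves were expressed as SUV.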

[19] = Drug level in normal rhesus monkey cerebellum assessed as standard uptake value at 152.9 MBq, iv after 47.5 mins by microPET; settings: in vivo; summary of the method: as §2
[20] = Drug level in normal rhesus monkey white matter assessed as standard uptake value at 152.9 MBq, iv after 17.5 mins by microPET; settings: in vivo
[21] = Drug level in normal rhesus monkey pons assessed as standard uptake value at 152.9 MBq, iv after 10 mins by microPET; settings: in vivo
[22] = Drug level in normal rhesus monkey frontal cortex assessed as standard uptake value at 152.9 MBq, iv after 37.5 mins by microPET; settings: in vivo, 0.625 h; summary of the method: as §3
[23] = Drug level in normal rhesus monkey thalamus assessed as standard uptake value at 152.9 MBq, iv after 65 mins by microPET; settings: in vivo
[24] = Drug level in normal rhesus monkey frontal cortex assessed as standard uptake value at 152.9 MBq, iv after 22.5 mins by microPET; settings: in vivo, 0.375 h; summary of the method: as §3
[25] = Drug level in normal rhesus monkey cerebellum assessed as standard uptake value at 152.9 MBq, iv after 65 mins by microPET; settings: in vivo; summary of the method: as §2
[26] = Drug level in normal rhesus monkey white matter assessed as standard uptake value at 152.9 MBq, iv after 32.5 mins by microPET; settings: in vivo
[27] = Drug level in normal rhesus monkey cerebellum assessed as standard uptake value at 152.9 MBq, iv after 14 mins by microPET; settings: in vivo; summary of the method: as §2
[28] = Drug level in normal rhesus monkey pons assessed as standard uptake value at 109.4 MBq, iv after 87 mins by microPET; settings: in vivo, 1.45 h
[29] = Drug level in normal rhesus monkey frontal cortex assessed as standard uptake value at 109.4 MBq, iv after 47.5 mins by microPET; settings: in vivo; summary of the method: as §1
[30] = Drug level in normal rhesus monkey parietal cortex assessed as standard uptake value at 109.4 MBq, iv after 42.5 mins by microPET; settings: in vivo
[31] = Drug level in normal rhesus monkey pons assessed as standard uptake value at 109.4 MBq, iv after 32.5 mins by microPET; settings: in vivo
[32] = Drug level in normal rhesus monkey parietal cortex assessed as standard uptake value at 109.4 MBq, iv after 15.5 mins by microPET; settings: in vivo
[33] = Drug level in normal rhesus monkey thalamus assessed as standard uptake value at 109.4 MBq, iv after 111 mins by microPET; settings: in vivo
[34] = Drug level in normal rhesus monkey cerebellum assessed as standard uptake value at 109.4 MBq, iv after 4.5 mins by microPET; settings: in vivo, 0.075 h
Summary of the method: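 Single normal rhesus monkey; each tracer given iv via the vena saphena, with 1 day between tracer injections. Dynamic μPET ran 180 min (5×60 s, 5×120 s, 9×300 s, 12×600 s). Images were reconstructed by filtered back projection with a RAMP filter. Regional time-activity curves were expressed as SUV.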

[35] = Drug level in normal rhesus monkey frontal cortex assessed as standard uptake value at 109.4 MBq, iv after 63 mins by microPET; settings: in vivo, 1.05 h
[36] = Drug level in normal rhesus monkey cerebellum assessed as standard uptake value at 109.4 MBq, iv after 129 mins by microPET; settings: in vivo, 2.15 h

**Q.** Which SUV [1] does the source give for `CN(C)c1ccc2nc(-c3ccc([18F])cc3)sc2c1` here?
**A.** 1.79

**Q.** And the SUV [2]?
**A.** 1.43

**Q.** And the SUV [3]?
**A.** 1.8

**Q.** What about the SUV [4] of the same molecule?
**A.** 1.69

**Q.** What about the SUV [5] of the same molecule?
**A.** 2.16

**Q.** And the SUV [6]?
**A.** 1.23

**Q.** What about the SUV [7] of the same molecule?
**A.** 1.28

**Q.** What about the SUV [8] of the same molecule?
**A.** 2.35

**Q.** What about the SUV [9] of the same molecule?
**A.** 1.86

**Q.** With `CNc1ccc2nc(-c3ccc([18F])cc3)sc2c1` as the molecule, how does the SUV [10] read?
**A.** 2.545

**Q.** And the SUV [11]?
**A.** 3.888

**Q.** What about the SUV [12] of the same molecule?
**A.** 5.321

**Q.** And the SUV [13]?
**A.** 2.964

**Q.** And the SUV [14]?
**A.** 4.503

**Q.** And the SUV [15]?
**A.** 2.224

**Q.** For `[11CH3]Nc1ccc(-c2nc3ccc(O)cc3s2)cc1` [PITTSBURGH COMPOUND B], which SUV [16] is on record?
**A.** 0.878

**Q.** What about the SUV [17] of the same molecule?
**A.** 0.053

**Q.** What about the SUV [18] of the same molecule?
**A.** 0.692

**Q.** What about the SUV [19] of the same molecule?
**A.** 0.866

**Q.** And the SUV [20]?
**A.** 1.328

**Q.** And the SUV [21]?
**A.** 2.036

**Q.** And the SUV [22]?
**A.** 0.912

**Q.** And the SUV [23]?
**A.** 0.85

**Q.** What about the SUV [24] of the same molecule?
**A.** 1.373

**Q.** And the SUV [25]?
**A.** 0.723

**Q.** What about the SUV [26] of the same molecule?
**A.** 1.12

**Q.** What about the SUV [27] of the same molecule?
**A.** 2.11

**Q.** For `Nc1ccc2nc(-c3ccc([18F])cc3)sc2c1`, which SUV [28] is on record?
**A.** 4.84

**Q.** What about the SUV [29] of the same molecule?
**A.** 4.76

**Q.** What about the SUV [30] of the same molecule?
**A.** 4.54

**Q.** What about the SUV [31] of the same molecule?
**A.** 4.74

**Q.** What about the SUV [32] of the same molecule?
**A.** 5.1

**Q.** What about the SUV [33] of the same molecule?
**A.** 4.72

**Q.** What about the SUV [34] of the same molecule?
**A.** 6.13

**Q.** What about the SUV [35] of the same molecule?
**A.** 4.56

**Q.** And the SUV [36]?
**A.** 2.36
